From ChEMBL document CHEMBL1142933, “Rational design of novel, potent small molecule pan-selectin antagonists” (J Med Chem, 2007)

What was measured:
E-selectin = biological target: T1, E-selectin (Homo sapiens, UniProt P16581); test: Inhibition of human E-selectin after 2 hrs
T1 sequence (P16581 whole entry): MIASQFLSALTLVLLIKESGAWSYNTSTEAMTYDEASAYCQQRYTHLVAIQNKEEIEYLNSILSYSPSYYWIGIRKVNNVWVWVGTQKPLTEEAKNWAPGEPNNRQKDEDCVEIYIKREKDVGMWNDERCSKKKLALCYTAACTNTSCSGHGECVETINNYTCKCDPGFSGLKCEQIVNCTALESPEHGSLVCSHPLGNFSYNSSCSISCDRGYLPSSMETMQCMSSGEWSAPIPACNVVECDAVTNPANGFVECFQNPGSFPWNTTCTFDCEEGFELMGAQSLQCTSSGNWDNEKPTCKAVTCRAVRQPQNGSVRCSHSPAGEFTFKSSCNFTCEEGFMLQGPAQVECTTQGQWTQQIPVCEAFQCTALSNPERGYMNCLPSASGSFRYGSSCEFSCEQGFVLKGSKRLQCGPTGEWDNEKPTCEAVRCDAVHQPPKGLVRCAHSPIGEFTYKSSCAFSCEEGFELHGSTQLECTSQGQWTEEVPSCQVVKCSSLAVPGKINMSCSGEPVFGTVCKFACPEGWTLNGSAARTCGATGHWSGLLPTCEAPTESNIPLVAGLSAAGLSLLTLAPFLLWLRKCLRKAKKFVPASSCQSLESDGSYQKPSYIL
How it was run: (§1)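 Biotinylated sLeX-tyrosine sulfate polyacrylamide complexed with streptavidin-peroxidase added with compound at varying concentrations (HEPES pH 7.4, 1 mM CaCl2, 1% DMSO), 2 h 37 °C. TMB read-out, OD 450 vs 620 nm.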

HL-60 [1] = test: Inhibition of attachment of HL60 cells to E-selectin at 109 uM after 5 mins; assay type: functional; settings: Homo sapiens, HL-60, 5 min
How it was run: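 Dishes coated with E- or P-selectin/Fc chimera, blocked with BSA, mounted in a parallel flow chamber run recirculating; HL-60 cells at 2.4 million/mL final. Cells attached after 5 min continuous flow at calculated shear 1 dyn/cm², with 109 µM compound or DMSO vehicle, counted in five low power fields. Mean inhibition as % of vehicle control from mean cells/field of at least two independent experiments.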

HL-60 [2] = test: Inhibition of attachment of HL60 cells to P-selectin at 109 uM after 5 mins; assay type: functional; settings: Homo sapiens, HL-60, 5 min
How it was run: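 Dishes coated with E- or P-selectin/Fc chimera, blocked with BSA, mounted in a parallel flow chamber run recirculating; HL-60 cells at 2.4 million/mL final. Mean inhibition as % of vehicle control from mean cells/field of at least two independent experiments.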

P-selectin = biological target: T2, P-selectin (Homo sapiens, UniProt P16109); test: Inhibition of human P-selectin after 2 hrs; how it was run: as §1
T2 sequence (P16109 whole entry): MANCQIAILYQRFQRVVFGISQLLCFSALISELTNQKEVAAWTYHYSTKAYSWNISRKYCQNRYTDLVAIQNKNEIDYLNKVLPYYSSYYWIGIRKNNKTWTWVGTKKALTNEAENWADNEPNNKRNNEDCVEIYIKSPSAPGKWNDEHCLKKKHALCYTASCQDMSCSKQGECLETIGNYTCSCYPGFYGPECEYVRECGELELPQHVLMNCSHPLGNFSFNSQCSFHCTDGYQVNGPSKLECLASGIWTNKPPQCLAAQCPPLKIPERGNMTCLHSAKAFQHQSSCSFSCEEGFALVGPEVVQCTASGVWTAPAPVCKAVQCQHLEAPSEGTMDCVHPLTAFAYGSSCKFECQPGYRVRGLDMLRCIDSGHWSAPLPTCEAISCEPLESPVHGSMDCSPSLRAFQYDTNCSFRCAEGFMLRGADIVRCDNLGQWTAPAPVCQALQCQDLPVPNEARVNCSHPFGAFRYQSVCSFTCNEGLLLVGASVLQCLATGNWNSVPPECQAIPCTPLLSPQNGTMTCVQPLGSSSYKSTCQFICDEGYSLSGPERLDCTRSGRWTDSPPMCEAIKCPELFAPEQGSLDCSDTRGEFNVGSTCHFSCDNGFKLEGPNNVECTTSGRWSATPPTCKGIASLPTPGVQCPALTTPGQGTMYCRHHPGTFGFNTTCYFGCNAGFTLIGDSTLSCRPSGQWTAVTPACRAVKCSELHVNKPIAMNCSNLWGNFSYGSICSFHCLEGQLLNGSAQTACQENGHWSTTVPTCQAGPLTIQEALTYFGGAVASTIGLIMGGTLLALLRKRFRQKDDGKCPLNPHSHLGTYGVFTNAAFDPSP

L-selectin = biological target: T3, L-selectin (Homo sapiens, UniProt P14151); test: Inhibition of human L-selectin after 2 hrs; how it was run: as §1
T3 sequence (P14151 whole entry): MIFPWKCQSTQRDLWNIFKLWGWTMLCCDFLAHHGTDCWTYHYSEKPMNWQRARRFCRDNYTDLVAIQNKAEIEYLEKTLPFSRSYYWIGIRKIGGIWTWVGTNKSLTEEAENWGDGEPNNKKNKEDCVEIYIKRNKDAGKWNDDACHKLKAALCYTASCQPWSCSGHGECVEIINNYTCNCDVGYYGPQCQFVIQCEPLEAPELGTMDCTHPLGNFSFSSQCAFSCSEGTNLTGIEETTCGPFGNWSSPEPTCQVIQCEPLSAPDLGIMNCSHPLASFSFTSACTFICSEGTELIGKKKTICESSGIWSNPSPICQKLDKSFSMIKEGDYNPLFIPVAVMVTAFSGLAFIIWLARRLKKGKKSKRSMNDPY

[3] = biological target: T4, E-selectin (Homo sapiens) (UniProt P16581); test: Inhibition of human E-selectin after 2 hrs at 100 uM
T4 sequence (whole entry): T1 sequence (P16581 whole entry)
How it was run: (§2)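 Human E-, P- or L-selectin/Fc chimera (0.61 nM) captured on anti-Fc-coated wells, then incubated 2 h at 37 °C with peroxidase-streptavidin-complexed sLeX-tyrosine sulfate polyacrylamide ligand plus compound at 100 µM in HEPES buffer pH 7.4 with CaCl2, 1% DMSO. Bound ligand measured by TMB, OD 450 vs 620 nm; % inhibition reported.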

[4] = biological target: T5, L-selectin (Homo sapiens) (UniProt P14151); test: Inhibition of human L-selectin after 2 hrs at 100 uM; how it was run: as §2
T5 sequence (whole entry): T3 sequence (P14151 whole entry)

[5] = biological target: T6, P-selectin (Homo sapiens) (UniProt P16109); test: Inhibition of human P-selectin after 2 hrs at 100 uM; how it was run: as §2
T6 sequence (whole entry): T2 sequence (P16109 whole entry)

Row | IC50 (E-selectin) [µM] | IC50 (P-selectin) [µM] | IC50 (L-selectin) [µM] | inhibition [3] [%] | inhibition [4] [%] | inhibition [5] [%] | SMILES | inhibition at 109 µM (HL-60 [1]) [%] | inhibition at 109 µM (HL-60 [2]) [%]
1 | 85.4 | 43.2 | 64.9 | – | – | – | O=C(O)Cc1cccc(-c2ccccc2NC(=O)CCc2cc(O)c(O)c(O)c2)c1 | 20 | 22
2 | – | – | – | 15 | 4.3 | -5.3 | O=c1cc(-c2ccccc2)oc2cc(O)cc(O)c12 | – | –
3 | > 500 | 42.8 | 64.5 | – | – | – | Cc1ccc(C(=O)O)cc1NC(=O)Cc1cc(O)c(O)c(O)c1 | 22 | 24
4 | > 500 | 21.8 | 37.6 | – | – | – | O=C(O)Cc1ccc(-c2ccccc2NC(=O)c2cccc(-c3cc(O)c(O)c(O)c3)c2)s1 | 32 | 45
5 | 15.7 | 0.74 | 1.1 | – | – | – | O=C(O)Cc1ccc(-c2cccc(NC(=O)c3cccc(-c4ccc(O)c(O)c4O)c3)c2)s1 | 58 | 93
6 | – | – | – | 3.1 | 83.6 | 77 | O=c1c(O)cccc2cc(O)c(O)c(O)c12 | – | –
7 | – | – | – | 37.6 | 51.7 | 52 | O=c1cc(-c2ccccc2)oc2cc(O)c(O)c(O)c12 | – | –
8 | 48 | 1.1 | 1.6 | – | – | – | O=C(O)Cc1ccc(-c2ccccc2NC(=O)c2ccc(-c3ccc(O)c(O)c3O)cc2)s1 | 33 | 58
9 | > 500 | 24.8 | 41.7 | – | – | – | O=C(O)Cc1ccc(-c2ccccc2NC(=O)CCCc2ccc(O)c(O)c2O)s1 | 26 | 47
10 | – | – | – | 6 | 1.1 | -3 | O=C(O)c1cccc(O)c1O | – | –
11 | – | – | – | 25.6 | 12.2 | -1 | O=C(O)C1=C[C@@H](O)[C@@H](O)[C@H](O)C1 | – | –
12 | – | – | – | 8.3 | 13.5 | 1.7 | Oc1cccc(O)c1O [PYROGALLOL] | 47 | 24
13 | 48.6 | 19.5 | 21.3 | – | – | – | O=C(O)Cc1ccc(-c2ccccc2NC(=O)/C=C/c2cc(O)c(O)c(O)c2)s1 | 28 | 23
14 | – | – | – | 19.5 | 1.3 | – | O=C(O)c1ccc(O)c(O)c1 | – | –
15 | 9.7 | 0.57 | 0.79 | – | – | – | O=C(O)Cc1ccc(-c2ccc(NC(=O)c3cccc(-c4ccc(O)c(O)c4O)c3)cc2)s1 | 47 | 83
16 | > 500 | 0.87 | 1.5 | – | – | – | O=C(O)Cc1cccc(-c2ccccc2OC(=O)c2cc(O)c(O)c(O)c2)c1 | 16 | 35
17 | 3.3 | 2.4 | 3.1 | – | – | – | O=C(O)Cc1ccc(-c2ccccc2NC(=O)Cc2cc(O)c(O)c(O)c2)s1 | 35 | 11
18 | 61.4 | 1.2 | 1.6 | – | – | – | O=C(Nc1ccccc1-c1ccc(C(=O)O)s1)c1cccc(-c2ccc(O)c(O)c2O)c1 | 53 | 98
